Measurements from ChEMBL document CHEMBL5335820, “Novel quinolinepiperazinyl-aryltetrazoles targeting the blood stage of Plasmodium falciparum” (RSC Med Chem, 2024).
The source made the active and inactive calls. The calls are words filed in the database; no cut-off is given here.

Assays:
[1] = Binding affinity to Plasmodium falciparum GAP50 assessed as dissociation constant by SPR analysis
Method in brief: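 GAP50 at 50 μg ml−1 in 10 mM acetate pH 4.5 was amine-coupled (EDC/NHS) onto a CM5 chip. Analytes at several concentrations in 5% DMSO/1× PBS; association 60 s, dissociation 120 s, flow 30 μl min−1. Regeneration with 10 mM glycine pH 3.0 for 30 s. Sensorgrams fitted to a 1:1 Langmuir model giving ka, kd and KD.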

[2] = Toxicity in mouse assessed as change in temperature at 100 mg/kg, po measured after 45 mins; assay type: organism-based; details: in vivo, 0.75 h
Method in brief: (§1)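 Acute oral toxicity per OECD 423. Mice were fasted 4 h, given a single 100 mg/kg oral dose, and observed for 45 min for signs of acute toxicity, compared with untreated controls.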

[3] = Resistance index, ratio of IC50 of chloroquine resistant Plasmodium falciparum INDO to chloroquine sensitive Plasmodium falciparum 3D7; assay type: functional
Method in brief: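 Resistance index = IC50 against PfINDO / IC50 against Pf3D7. Both IC50s came from 72 h SYBR Green I assays.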

Plasmodium falciparum [4] = assay: Additive antiplasmodial activity against multidrug-resistant Plasmodium falciparum Cam3.1R539T infected in human erythrocytes at 8 times IC50 concentration incubated for 72 hrs in presence of artemisinin by SYBR green I staining based fluorescence assay; assay type: functional, organism-based; details: Erythrocyte
Method in brief: (§2)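 P. falciparum Cam3.1R539T in O+ human erythrocytes, 1% parasitemia, 2% haematocrit. 8× IC50 stocks of test compound and standard drug were mixed at molar ratios 4:1, 3:2, 2:3 and 1:4, then serially diluted two-fold. Plates were incubated 72 h at 37 °C and read by SYBR Green I lysis. Controls were 0.4% DMSO (100% growth) and 4 μM chloroquine (0% growth). ΣFIC = FICA + FICB; <1 synergistic, 1.0–2.0 additive, >2.0 antagonistic.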

Plasmodium falciparum [5] = assay: Binding affinity to Plasmodium falciparum GAP50 assessed as association constant by SPR analysis
Method in brief: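 SPR: GAP50 at 50 μg/ml in 10 mM acetate pH 4.5 was immobilised on a CM5 chip by EDC/NHS coupling. Analytes were run in 5% DMSO/PBS at 30 μl/min, with 60 s association and 120 s dissociation. The chip was regenerated with 10 mM glycine pH 3.0 for 30 s. Fits used a 1:1 Langmuir model.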

Plasmodium falciparum [6] = assay: Additive antiplasmodial activity against multidrug-resistant Plasmodium falciparum Cam3.1R539T infected in human erythrocytes at 8 times IC50 concentration incubated for 72 hrs in presence of pyrimethamine by SYBR green I staining based fluorescence assay; assay type: functional, organism-based; details: Erythrocyte; method in brief: as §2
Plasmodium falciparum [7] = assay: Antagonistic antiplasmodial activity against multidrug-resistant Plasmodium falciparum Cam3.1R539T infected in human erythrocytes at 8 times IC50 concentration incubated for 72 hrs in presence of mefloquine by SYBR green I staining based fluorescence assay; assay type: functional, organism-based; details: Erythrocyte; method in brief: as §2
[8] = Toxicity in mouse assessed as coma at 100 mg/kg, po measured after 45 mins; assay type: organism-based; details: in vivo, 0.75 h; method in brief: as §1
[9] = Toxicity in mouse assessed as change in body weight at 100 mg/kg, po measured after 45 mins; assay type: organism-based; details: in vivo, 0.75 h; method in brief: as §1
Plasmodium falciparum [10] = assay: Antiplasmodial activity against chloroquine resistant ring stage Plasmodium falciparum INDO infected in human erythrocytes assessed as reduction in parasitemia at 1.79 uM incubated for 12 hrs by time-kill kinetics based FACS analysis relative to control; assay type: functional, Erythrocyte; parameters: scale not given: the % may be the effect or the level left
Method in brief: (§3)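 PfINDO rings were exposed to 2.25 or 1.79 μM, with compound washed out by centrifugation at 12, 24, 36, 48 or 57 h. Cultures were then grown drug-free to a total of 96 h. Parasitemia at the end of the second cycle was counted by FACS on 10^5 cells.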

Plasmodium falciparum [11] = assay: Antiplasmodial activity against chloroquine resistant schizont stage Plasmodium falciparum INDO infected in human erythrocytes assessed as decrease in parasitemia at 4.30 uM incubated for 4 hrs by time-kill kinetics based FACS analysis; assay type: functional, organism-based; details: Erythrocyte, dose 4.3 µM
Method in brief: (§4)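 PfINDO early schizonts (32–36 h post-invasion) and late schizonts (42–45 h post-invasion) were exposed to 5.62 or 4.30 μM for up to 16 h, washed at 4 h intervals, then cultured drug-free to a total of 96 h. Parasitemia was counted by FACS on 10^5 cells at the end of the second cycle; schizont rupture was checked microscopically.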

Plasmodium falciparum [12] = assay: Antiplasmodial activity against chloroquine resistant schizont stage Plasmodium falciparum INDO infected in human erythrocytes assessed as prevention of schizont rupture at 4.30 uM incubated for 4 hrs by time-kill kinetics based FACS analysis; assay type: functional, organism-based; details: Erythrocyte, dose 4.3 µM; method in brief: as §4
[13] = Toxicity in mouse assessed as appetite loss at 100 mg/kg, po measured after 45 mins; assay type: organism-based; details: in vivo, 0.75 h; method in brief: as §1
[14] = Toxicity in mouse assessed as sedation at 100 mg/kg, po measured after 45 mins; assay type: organism-based; details: in vivo, 0.75 h; method in brief: as §1
Plasmodium falciparum [15] = assay: Antiplasmodial activity against chloroquine sensitive Plasmodium falciparum 3D7 infected in human erythrocytes assessed as inhibition of parasite growth incubated for 72 hrs by SYBR green I staining based fluorescence plate reader analysis; assay type: functional, organism-based; details: 3D7, Erythrocyte
Method in brief: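 Pf3D7 or PfINDO was cultured in O+ human erythrocytes at 37 °C under 5% O2/5% CO2/90% N2 and ring-synchronised with 5% sorbitol. Cultures were exposed to 0–100 μM in triplicate for 72 h, with final DMSO 0.4%. After SYBR Green I lysis buffer (1 h, dark, 37 °C), fluorescence was read at 485/530 nm. Chloroquine-well counts were subtracted as background, and IC50 was obtained by non-linear regression.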

[16] = Toxicity in mouse assessed as effect on rate of respiration at 100 mg/kg, po measured after 45 mins; assay type: organism-based; details: in vivo, 0.75 h; method in brief: as §1
Plasmodium falciparum [17] = assay: Antiplasmodial activity against chloroquine resistant ring-stage Plasmodium falciparum INDO infected in human erythrocytes assessed as inhibition of parasite growth incubated for 12 hrs; assay type: functional, organism-based; details: Erythrocyte
Method in brief: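 PfINDO cultures were staged at 0–6 h (rings), 18–22 h (trophozoites), 30–34 h (early schizonts) and 40–44 h (late schizonts) post-invasion. Each was exposed to varying concentrations for 12 h, washed free of compound by centrifugation, and grown 48 h in drug-free medium. IC50 came from growth curves, with untreated culture as 100% and chloroquine-treated culture as 0% growth.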

Plasmodium falciparum [18] = assay: Synergistic antiplasmodial activity against multidrug-resistant Plasmodium falciparum Cam3.1R539T infected in human erythrocytes at 8 times IC50 concentration incubated for 72 hrs in presence of mefloquine by SYBR green I staining based fluorescence assay; assay type: functional, organism-based; details: Erythrocyte; method in brief: as §2
Plasmodium falciparum [19] = assay: Synergistic antiplasmodial activity against multidrug-resistant Plasmodium falciparum Cam3.1R539T infected in human erythrocytes at 8 times IC50 concentration incubated for 72 hrs in presence of pyrimethamine by SYBR green I staining based fluorescence assay; assay type: functional, organism-based; details: Erythrocyte; method in brief: as §2
Plasmodium falciparum [20] = assay: Antiplasmodial activity against chloroquine resistant segmental schizont stage Plasmodium falciparum INDO infected in human erythrocytes assessed inhibition of rupture at 5.62 uM preincubated with compound for 8 hrs followed by media replacement without compound and measured after 48 hrs by SYBR Green staining based FACS analysis; assay type: functional, organism-based; details: Erythrocyte
Plasmodium falciparum [21] = assay: Antiplasmodial activity against chloroquine resistant ring stage Plasmodium falciparum INDO infected in human erythrocytes assessed as reduction in parasitemia at 2.25 uM incubated for 12 hrs by time-kill kinetics based FACS analysis relative to control; assay type: functional, Erythrocyte; parameters: scale not given: the % may be the effect or the level left; method in brief: as §3
Plasmodium falciparum [22] = assay: Antiplasmodial activity against chloroquine resistant schizont stage Plasmodium falciparum INDO infected in human erythrocytes assessed as prevention of schizont rupture at 5.62 uM incubated for 4 hrs by time-kill kinetics based FACS analysis; assay type: functional, organism-based; details: Erythrocyte; method in brief: as §4

Row | SMILES | Kd [1] [s⁻¹] | Activity [2] | Ratio IC50 [3] | Activity (Plasmodium falciparum [4]) | Ka (Plasmodium falciparum [5]) [M⁻¹ s⁻¹] | Activity [8] | Activity [9] | Activity [13] | Activity [14] | IC50 (Plasmodium falciparum [15]) [nM] | Activity [16] | IC50 (Plasmodium falciparum [17]) [µM] | other results
1 | O=C(Cn1nnc(-c2cccc([N+](=O)[O-])c2)n1)N1CCN(c2ccnc3cc(Cl)ccc23)CC1 | 0.006 | Non-Toxic | 0.8 | Active | 1920 | Non-Toxic | Non-Toxic | Non-Toxic | Non-Toxic | 2230 | Non-Toxic | 7.51 | Activity (Plasmodium falciparum [6]): Active; Activity (Plasmodium falciparum [7]): Active; Activity (Plasmodium falciparum [10]): ~22%; Activity (Plasmodium falciparum [11]): Active; Activity (Plasmodium falciparum [12]): inactive
2 | Clc1ccc2c(N3CCN(CCCn4nnc(-c5ccc(Br)cc5)n4)CC3)ccnc2c1 | 0.191 | Non-Toxic | 1.21 | Active | 2610 | Non-Toxic | Non-Toxic | Non-Toxic | Non-Toxic | 1850 | Non-Toxic | 2.27 | Activity (Plasmodium falciparum [18]): Active; Activity (Plasmodium falciparum [19]): Active; Activity (Plasmodium falciparum [20]): Active; Activity (Plasmodium falciparum [21]): ~22%; Activity (Plasmodium falciparum [22]): Active
